The source of these data is ChEMBL document CHEMBL5385968 (RSC Med Chem, 2024).

One data set deals with Leucocyte. Description: Antiradical activity against PMA-stimulated BALB/c mouse bone marrow leucocytes assessed as inhibition of ROS production at 50 uM measured for 60 mins by chemiluminescence based analysis. It counts as functional, cell-based. The method in brief:
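BALB/c mouse bone marrow leukocytes were suspended at 10^6 cells/ml in HBSS with Ca2+/Mg2+ and 40 μM L-012. Compounds were added in HBSS+ (final DMSO 1%), tested up to a highest concentration of 50 μM. Cells were stimulated with 200 nM PMA, and chemiluminescence was read every 2 min for 60 min at 37 °C. IC50 came from % inhibition of the 60-min integrated signal versus log concentration (5–7 concentrations, nonlinear regression). Values are mean ± SD, n=3.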

Data set [1] in a line: Cytotoxicity against CD-1 mouse bone marrow leucocytes assessed as reduction in cell viability at 25 uM incubated for 90 mins by CellTiter-Glo Luminescent assay. It counts as toxicity, cell-based. The settings on record: leucocyte. The method in brief:
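CD-1 mouse bone marrow leukocytes at 10^4 cells/well were exposed to compounds up to 25 μM (highest tested; final DMSO 1%) for 90 min at 37 °C, 5% CO2. Viability was read by CellTiter-Glo luminescence. IC50 values are mean ± SD of three independent experiments.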
(In general: In ATP-based viability assays light output follows the ATP content of the culture.)

Data set [2] deals with T1, Neutrophil elastase (Homo sapiens) (UniProt P08246).
T1 sequence (whole entry): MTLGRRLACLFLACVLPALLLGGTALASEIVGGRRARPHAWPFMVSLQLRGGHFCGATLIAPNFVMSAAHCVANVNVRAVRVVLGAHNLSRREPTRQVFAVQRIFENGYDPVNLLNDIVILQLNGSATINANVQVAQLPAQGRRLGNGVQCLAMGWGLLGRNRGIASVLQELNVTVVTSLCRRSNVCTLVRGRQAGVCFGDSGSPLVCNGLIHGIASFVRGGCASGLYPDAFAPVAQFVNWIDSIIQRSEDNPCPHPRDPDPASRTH
Description: Inhibition of human neutrophil elastase using N-methylsuccinyl-Ala-Ala-Pro-Val-7-amino-4-methylcoumarin as substrate at 50 uM measured every 30 secs for 10 mins by fluorescence based analysis.

Data set [3] is described as follows: Antiradical activity against PMA-stimulated BALB/c mouse bone marrow leucocytes assessed as inhibition of ROS production measured for 60 mins by chemiluminescence based analysis. Format: functional, cell-based. The settings on record: Leucocyte, 1 h. In a few lines: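 BALB/c mouse bone marrow leukocytes were suspended at 10^6 cells/ml in HBSS with Ca2+/Mg2+ and 40 μM L-012. Compounds were added in HBSS+ (final DMSO 1%), tested up to a highest concentration of 50 μM. Cells were stimulated with 200 nM PMA, and chemiluminescence was read every 2 min for 60 min at 37 °C. Values are mean ± SD, n=3.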

A word on the IC50: it is the concentration that gives 50% inhibition.

The source made the active and inactive calls. The rule behind the calls is not given here.

For the compound `CCCCCC(=O)n1[se]c2ccccc2c1=O`, the inhibition entry in the data set on Leucocyte is “inactive”. Besides, the Activity result in data set [1] is listed as “Non-Toxic”.

Consider `Cc1cccc(NC(=O)c2ccc(-n3[se]c4ccccc4c3=O)cc2)c1`, for which the inhibition entry (in the data set on Leucocyte; in data set [2]) was “inactive” throughout. The Activity result in data set [1] is “Non-Toxic”. As for `O=C(C1CC1)n1[se]c2ccccc2c1=O`, in data set [3], the IC50 was 50 nM.

`Cc1cccc(C(=O)n2[se]c3ccccc3c2=O)c1`: in data set [1], the Activity result is on record as “Non-Toxic”. In the case of `CC(C)(C)C(=O)Oc1ccc(S(=O)(=O)n2[se]c3ccccc3c2=O)cc1`, in data set [1], the Activity entry is recorded as “Non-Toxic”. For the compound `O=c1c2ccccc2[se]n1-c1ccccc1`, in data set [2], the inhibition entry was “inactive”. On the same count and under the same terms, as for `CCOC(=O)n1[se]c2ccccc2c1=O`, the entry is “inactive”; as for `O=C(NC1CC1)n1[se]c2ccccc2c1=O`, “inactive”. Take `CC(C)(C)C(=O)Oc1ccc(S(=O)(=O)Nc2ccccc2C(=O)NCC(=O)O)cc1`: in data set [1], the Activity entry was “Non-Toxic”. In the case of `CCOC(=O)c1ccc(-n2[se]c3ccccc3c2=O)cc1`, the inhibition result in data set [2] is “inactive”. Moreover, the Activity entry in data set [1] is on record as “Non-Toxic”. Take `O=C(NC1CC1)c1ccc(-n2[se]c3ccccc3c2=O)cc1`: the inhibition result in data set [2] is “inactive”. Consider `O=C(c1ccsc1)n1[se]c2ccccc2c1=O`, for which the inhibition entry in data set [2] was “inactive”. Also, the Activity result in data set [1] is “Non-Toxic”. As to `CCOC(=O)CC(=O)n1[se]c2ccccc2c1=O`, the inhibition result in data set [2] is “inactive”.
